TNAP act DEA – human TNAP activation, intermediate phosphate acceptor | P05186 | purified TNAP, CDP-star luminescence, 100 mM DEA, 30 min; hits give high values; scale: 0 levamisole-inhibited, 1 vehicle-only enzyme | activation factor at 20 µM | 64,000 tested, under 10 active | AID 813;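 active means activation factor of at least 2 at 20 µM, relative to controls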
HePTP inh – inhibitors of human HePTP phosphatase; AID 521; recombinant HePTP phosphatase activity, OD absorbance; P35236; inhibition, % at 20 µM; 110,000 compounds, 0.64% hits; in the data active means inhibition above about 50%;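 further: plate controls were vehicle for no effect and reference inhibitor for full effect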
Target sequence (P35236 whole entry, looked up): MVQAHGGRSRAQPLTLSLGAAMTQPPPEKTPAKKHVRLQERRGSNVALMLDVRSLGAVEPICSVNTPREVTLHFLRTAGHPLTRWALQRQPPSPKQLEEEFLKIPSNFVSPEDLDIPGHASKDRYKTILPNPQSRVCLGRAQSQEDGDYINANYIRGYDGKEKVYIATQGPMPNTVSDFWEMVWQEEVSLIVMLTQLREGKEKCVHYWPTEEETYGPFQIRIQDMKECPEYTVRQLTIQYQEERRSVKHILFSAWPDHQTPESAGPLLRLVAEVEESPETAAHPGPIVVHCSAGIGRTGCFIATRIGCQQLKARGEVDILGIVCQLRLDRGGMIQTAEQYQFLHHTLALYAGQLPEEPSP
AP complement – orthogonal test for alternative complement pathway inhibitors; Human serum alternative complement pathway, LPS-coated ELISA, C3 deposition; tested in compound mixtures; AID 1235; 62,000 compounds, 0.08% hits; inhibition, % at 5 µM;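 active means inhibition above 30% in each of the two pooled mixtures holding the compound, so the lower value exceeds 30%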;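 further: 0% = serum in Mg-EGTA without compound and 100% = EDTA serum blank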
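Medium: diluted human serum in Mg2+-EGTA GVB++. Assay system: human serum complement alternative pathway, C3 deposition onto LPS. Also added: Plate-bound LPS. Technique: Anti-C3 ELISA, OD 450 nm. Measure: percent inhibition. Incubation: 1 h at 37 °C. Dosing: 5 µM each compound, pools of ten, 50 µM per pool.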
Starred values were filed as active, the others as inactive; · = no result given. An excerpt weighted towards active compounds, which were near 0.65% of everything screened.

SMILES | TNAP act DEA | HePTP inh | AP complement
COc1ccc(CN2CCN(Cc3ccc(C)cc3)CC2)c(OC)c1OC | · | 3 | ·
CC(=O)NC1=NC(=O)/C(=C\c2ccc(I)o2)S1 | · | 102* | ·
COC(=O)c1ccc(/C=C2\SC(=S)N(c3ccc(F)cc3)C2=O)cc1 | · | -4 | ·
CN(C)c1cccc(C(=O)NC(c2ccccc2)c2ccccc2)c1 | · | -7 | ·
Cc1ccc(Cl)cc1NC(=O)C(C(C)C)N1C(=O)c2ccccc2C1=O (centres undefined) | · | 7 | ·
Cc1ccsc1/C=C(\C#N)c1nc(-c2cccc(Br)c2)cs1 | · | 4 | ·
O=C(CN1C(=O)c2ccccc2C1=O)Nc1ccccc1C(=O)N1CCOCC1 | · | 4 | ·
CC(=O)Nc1ccc(S(=O)(=O)NNc2ccccc2)cc1 | · | -6 | ·
O=C1NC(=S)S/C1=C/c1cc(I)c(O)c(I)c1 | · | 101* | ·
O=C(c1sc2ccccc2c1Cl)N1CCN(Cc2ccccc2)CC1 | · | 103* | ·
COc1ccc(CNC(=O)C2CCN(S(=O)(=O)c3ccc(-c4nn[nH]n4)cc3)CC2)cc1 | 0.9 | 1 | 28
O=C(Nc1ccc(-c2nc3ccccc3o2)cc1)c1ccc(-c2ccc([N+](=O)[O-])cc2)o1 | · | -5 | ·
CCOC(=O)c1c(C)sc(Sc2ccc(Cl)cc2[N+](=O)[O-])c1OC | · | 102* | ·
O=C(NCCOc1ccccc1F)c1ccc(CSc2ccc(Cl)cc2)cc1 | · | -5 | ·
Cc1ccc(C)n1-c1cc(C(=O)O)ccc1O | · | 103* | ·
COC(=O)c1ccc(-c2ccc(/C=C3/SC(NC(C)=O)=NC3=O)o2)cc1 | · | -5 | ·
Cc1cccc(NC(=O)CCN2CCOCC2)c1 | 1 | 3 | 38*
O=C(CC1S/C(=N\N=C\c2ccco2)NC1=O)Nc1ccc(C(=O)O)cc1 (centres undefined) | · | 101* | ·
O=C(CSCC(=O)Nc1ccc(F)c([N+](=O)[O-])c1)Nc1ccccc1 | · | -17 | ·
Cc1ccc(C(=O)n2cnnc2N)cc1C | 0.9 | 4 | -4
CS(=O)(=O)N(CC(=O)Nc1cccnc1)c1ccc(Oc2ccccc2)cc1 | · | 3 | ·
Cc1ccc(C)c(C(=O)n2cnnc2N)c1 | 0.9 | 2 | 34*
O=C(NCCNc1ccc(Cl)cc1[N+](=O)[O-])c1ccccc1Cl | · | 3 | ·
COc1cc(/C=C2\SC(=S)NC2=O)cc(Br)c1OC(C)=O | · | -10 | ·
CCOc1ccc(/C=N\NC(=O)c2ccc(Br)cc2)c(O)c1 | · | 102* | ·
SMILES | TNAP act DEA | HePTP inh | AP complement
CC(=O)Nc1ccc(S(=O)(=O)Nc2c(C)cc(C)cc2C)cc1 | · | 6 | ·
CCOc1ccccc1NC(=O)c1cc(Cl)ccc1Cl | · | -9 | ·
O=C(O)c1ccc2c(c1)C(=O)N(c1ccc(-c3nnc(-c4ccccc4)o3)cc1)C2=O | · | 102* | ·
O=C1CSC(c2cn(-c3ccccc3)nc2-c2ccccc2)N1Cc1ccc(Cl)cc1 (centres undefined) | · | 74* | ·
COC(=O)c1c(C)oc2ccc(OC(=O)c3ccc(Br)cc3)cc12 | · | 104* | ·
CCOc1ccc2nc(SCc3ccccn3)sc2c1 | · | 79* | ·
O=C(c1ccc(Br)o1)N1CCN(c2ccc(F)cc2)CC1 | 0.9 | 6 | 1
COc1cc(/C=N/Nc2nc(N3CCCCC3)nc(N3CCCCC3)n2)cc(Br)c1O | · | -8 | ·
CCc1ccccc1N1C(=O)C2C(c3ccccc3Cl)OC3(C(=O)c4ccccc4C3=O)C2C1=O (centres undefined) | · | 104* | ·
C/C(=N/NC(=O)c1cncc(Br)c1)c1ccc2ccccc2c1 | · | 1 | ·
C=CCn1c2ccccc2c2nnc(SC)nc21 | · | 8 | ·
NS(=O)(=O)c1ccc(NC(=S)NC(=O)c2sc3cc(F)ccc3c2Cl)cc1 | · | 4 | ·
C=CCN1C(=O)/C(=C\c2cc(I)c(O)c(OC)c2)C(=O)NC1=S | · | 19 | ·
COC(=O)c1ccc(C(=O)OC)c(NC(=O)Nc2ccc(Cl)c(Cl)c2)c1 | · | 8 | ·
CCNC(=O)CC1S/C(=N\N=C(/C)c2ccc([N+](=O)[O-])cc2)NC1=O (centres undefined) | · | 4 | ·
COc1ccc2c(c1OC)C(=O)OC2Nc1ccccc1[N+](=O)[O-] (centres undefined) | · | -21 | ·
COc1cc(C(=O)NC(NC(=S)Nc2cccc(Br)c2)C(Cl)(Cl)Cl)cc(OC)c1OC (centres undefined) | · | -8 | ·
O=C(/C=C/c1ccco1)NCCCCNC(=O)/C=C/c1ccco1 | · | 103* | ·
CN1C(=O)c2c(sc3c2CC(C)(C)SC3)N2CCN=C12 | 1 | 2 | 35*
Cc1ccc(NC(=O)CSc2nnnn2-c2ccccc2)c([N+](=O)[O-])c1 | · | 2 | ·
C/C(=N\N=C1\NC(=O)C(CC(=O)Nc2ccc(C(=O)O)cc2)S1)c1ccc([N+](=O)[O-])cc1 (centres undefined) | · | 94* | ·
O=C1CSC(c2cn(-c3ccccc3)nc2-c2ccc(Cl)cc2)N1Cc1ccccc1 (centres undefined) | · | -13 | ·
Cc1cc(Nc2ccc3c(c2)OCO3)n2c(nc3ccccc32)c1C#N | · | -8 | ·
Cn1c2ccccc2c2nnc(SCC(=O)NCc3ccco3)nc21 | · | 104* | ·
Cc1cccc(NC(=O)c2ccccc2NC(=O)/C=C\c2ccco2)c1C | · | 6 | ·
SMILES | TNAP act DEA | HePTP inh | AP complement
Cc1ccc(N=C(NO)C(=Nc2ccc(C)c(C)c2)NO)cc1C | · | -4 | ·
CN(C(=S)Nc1ccccc1)c1ccccc1 | · | 102* | ·
CCOC(=O)c1c(C)sc(Sc2ccccc2[N+](=O)[O-])c1OC(C)=O | · | -12 | ·
COc1cccc(NC(=O)COc2ccc3ccccc3c2)c1 | · | 5 | ·
Cc1cccc(C(=O)N2CCN(c3ccccc3)CC2)c1 | · | 8 | ·
O=C(O)CCN1C(=O)/C(=C/c2ccc(-c3ccccc3[N+](=O)[O-])o2)SC1=S | · | 70* | ·
CN(C(=O)NS(=O)(=O)c1ccccc1Cl)c1nc(OCC(F)(F)F)nc(OCC(F)(F)F)n1 | · | -5 | ·
COc1ccc(N/C=C(/C2=CC(=O)C=CC2=O)[N+](=O)[O-])cc1 | · | 58* | ·
O=C(/C=C/c1ccco1)Nc1ccc(Cl)cc1C(=O)O | · | 102* | ·
COc1ccc(C2Nc3ccccc3NC3=C2C(=O)CC(C)(C)C3)cc1COc1ccc(F)cc1 (centres undefined) | · | 10 | ·
CC(C)N1C(=O)/C(=C\c2ccco2)SC1=S | · | -6 | ·
CC1=NN(c2ccc(S(N)(=O)=O)cc2)C(=O)/C1=C\c1ccc(O)c([N+](=O)[O-])c1 | · | 40 | ·
CCOc1ccc(/C=N\NC(=O)c2cncc(Br)c2)cc1 | · | -16 | ·
O=C(COc1ccccc1)Nc1ccccc1I | · | -8 | ·
O=C(/C=C/c1ccco1)Nc1ccc(O)cc1C(=O)O | · | 98* | ·
CC(=O)Oc1ccc(C(=O)O)cc1OC(C)=O | 1 | 3 | 21
CCc1c(C)nc2[nH]nc(-c3ccccc3Cl)n2c1=O | · | -16 | ·
Cc1cc(Cl)ccc1N(CC(=O)NCc1cccnc1)S(=O)(=O)c1ccccc1 | · | 8 | ·
O=c1cc(N2CCCCC2)c2ccccc2n1-c1ccccc1 | · | -6 | ·
CCOC(=O)C(=CNc1ccc([N+](=O)[O-])cc1)C(=O)OCC | · | 9 | ·
O=C(CSc1ccc(C(F)(F)F)cc1[N+](=O)[O-])Nc1ccccc1 | · | 105* | ·

Compound activity from PubChem BioAssay.
